# Data as given in PubChem BioAssay AID540324 (Johns Hopkins Ion Channel Center, 2011).
# Activity calls are given as the source filed them.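 Rule for the calls: active = maximum inhibition above 30% at any tested concentration, with a dose response curve fitted; inactive = no inhibition at any dose or no dose response curve.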
# Assay: parental HEK293 potassium flux blockers – cell-based, FluxOR thallium flux, concentration-response, set 2, counter-screen for KCNK9 inhibitor project, SAR follow-up (AID 540324)
# Details: FluxOR fluorescence ratio; series mostly up to 30 µM
# How it was run: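 Also added: K+/Tl+ sulfate stimulus, 5x stock; system: parental HEK293 cells; times: dye loading 90 min at room temperature in dark, compound exposure 20 min; replicates: at least duplicate; doses: 10 concentrations; technique: FluxOR thallium-flux fluorescence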
row,SMILES,outcome
1,Cc1cccc(C(=O)Nc2cccc(NC(=O)c3ccccc3C(C)C)c2)c1,inactive
2,Cc1cccc(C(=O)Nc2cccc(NC(=O)C3CCCCC3)c2)c1,inactive
3,COc1ccccc1NC(=O)c1cccc(NC(=O)C2CCCCC2)c1,inactive
4,CCOc1ccccc1NC(=O)c1cccc(NC(=O)C2CCCO2)c1 (stereo not given),inactive
5,Cc1ccc(-c2n[nH]c(=S)n2C(C)C2CC3CCC2C3)cc1 (stereo not given),inactive
6,COc1ccccc1C(=O)Nc1cccc(NC(=O)c2ccccc2C(C)C)c1,inactive
7,Cc1cccc(C(=O)Nc2cccc(NC(=O)c3cccs3)c2)c1,inactive
8,CCOc1ccccc1C(=O)Nc1cccc(NC(=O)c2ccccc2C(F)(F)F)c1,inactive
9,COc1ccccc1C(=O)Nc1cccc(NC(=O)c2ccccc2)c1,inactive
10,CN(C)c1ccc(C(=O)Nc2cccc(NC(=O)c3ccccc3)c2)cc1,inactive
11,O=C(Nc1cccc(NC(=O)c2ccco2)c1)c1ccccc1,inactive
12,CCOc1ccccc1NC(=O)c1cccc(NC(=O)c2ccccc2Cl)c1,inactive
13,S=c1[nH]nc(-c2ccco2)n1CC1CCCCC1,inactive
14,Cc1cccc(C(=O)Nc2cccc(NC(=O)c3ccc(Cl)cc3)c2)c1,inactive
15,O=C(Nc1ccccc1Cl)c1cccc(NC(=O)C2CCCC2)c1,inactive
16,O=C(Nc1cccc(NC(=O)c2cccc(C(F)(F)F)c2)c1)c1ccccc1,inactive
17,Cc1ccccc1-c1n[nH]c(=S)n1C(C)C1CC2CCC1C2 (stereo not given),inactive
18,CCOc1ccccc1NC(=O)c1cccc(NC(=O)c2ccccc2OC)c1,inactive

row,SMILES,outcome
1,Cc1cccc(C(=O)Nc2cccc(NC(=O)c3cccc(Cl)c3)c2)c1,inactive
2,CC(C1CC2CCC1C2)n1c(-c2ccoc2)n[nH]c1=S (stereo not given),inactive
3,Cc1cccc(C(=O)Nc2cccc(NC(=O)c3ccccc3OCC(C)C)c2)c1,inactive
4,Cc1cccc(C(=O)Nc2cccc(NC(=O)c3ccccc3Cl)c2)c1,inactive
5,COc1ccccc1NC(=O)c1cccc(NC(=O)c2ccccc2)c1,inactive
6,COc1ccccc1C(=O)Nc1cccc(NC(=O)c2cccc(C)c2)c1,inactive
7,COc1cccc(-c2n[nH]c(=S)n2C(C)C2CC3CCC2C3)c1 (stereo not given),inactive
8,O=C(Nc1cccc(NC(=O)c2cccnc2)c1)c1ccccc1,inactive
9,COc1ccc(C(=O)Nc2cccc(NC(=O)c3cccc(C)c3)c2)cc1,inactive
10,CCOc1ccccc1NC(=O)c1cccc(NC(=O)C2CCCC2)c1,inactive
11,CCOc1ccccc1C(=O)Nc1cccc(NC(=O)c2ccccc2OC)c1,inactive
12,O=C(Nc1cccc(NC(=O)c2ccccn2)c1)c1ccccc1,inactive
13,Cc1cccc(C(=O)Nc2ccccc2NC(=O)c2ccccc2)c1,inactive
14,CCOc1ccccc1C(=O)Nc1cccc(NC(=O)C2CCCC2)c1,inactive
15,Cc1cccc(C(=O)Nc2cccc(NC(=O)c3ccc(C(F)(F)F)cc3)c2)c1,inactive
16,CCOc1ccccc1NC(=O)c1cccc(NC(=O)c2ccc(C)cc2)c1,inactive
17,CCOc1ccccc1NC(=O)c1cccc(NC(=O)c2ccc(C(F)(F)F)cc2)c1,inactive
